Results reported in ChEMBL document CHEMBL1287796, “Discovery of new chemotype dipeptidyl peptidase IV inhibitors having (R)-3-amino-3-methyl piperidine as a pharmacophore” (Bioorg Med Chem Lett, 2010).
Activity calls are given as the source filed them. The calls are words filed in the database; no cut-off is given here.

Columns and labels:
Dipeptidyl peptidase 9 = Dipeptidyl peptidase 9 (Homo sapiens, UniProt Q86TI2); assay: Inhibition of DPP9
Dipeptidyl peptidase 8 = Dipeptidyl peptidase 8 (Homo sapiens, UniProt Q6V1X1); assay: Inhibition of DPP8
Dipeptidyl peptidase 8, sequence (Q6V1X1 whole entry): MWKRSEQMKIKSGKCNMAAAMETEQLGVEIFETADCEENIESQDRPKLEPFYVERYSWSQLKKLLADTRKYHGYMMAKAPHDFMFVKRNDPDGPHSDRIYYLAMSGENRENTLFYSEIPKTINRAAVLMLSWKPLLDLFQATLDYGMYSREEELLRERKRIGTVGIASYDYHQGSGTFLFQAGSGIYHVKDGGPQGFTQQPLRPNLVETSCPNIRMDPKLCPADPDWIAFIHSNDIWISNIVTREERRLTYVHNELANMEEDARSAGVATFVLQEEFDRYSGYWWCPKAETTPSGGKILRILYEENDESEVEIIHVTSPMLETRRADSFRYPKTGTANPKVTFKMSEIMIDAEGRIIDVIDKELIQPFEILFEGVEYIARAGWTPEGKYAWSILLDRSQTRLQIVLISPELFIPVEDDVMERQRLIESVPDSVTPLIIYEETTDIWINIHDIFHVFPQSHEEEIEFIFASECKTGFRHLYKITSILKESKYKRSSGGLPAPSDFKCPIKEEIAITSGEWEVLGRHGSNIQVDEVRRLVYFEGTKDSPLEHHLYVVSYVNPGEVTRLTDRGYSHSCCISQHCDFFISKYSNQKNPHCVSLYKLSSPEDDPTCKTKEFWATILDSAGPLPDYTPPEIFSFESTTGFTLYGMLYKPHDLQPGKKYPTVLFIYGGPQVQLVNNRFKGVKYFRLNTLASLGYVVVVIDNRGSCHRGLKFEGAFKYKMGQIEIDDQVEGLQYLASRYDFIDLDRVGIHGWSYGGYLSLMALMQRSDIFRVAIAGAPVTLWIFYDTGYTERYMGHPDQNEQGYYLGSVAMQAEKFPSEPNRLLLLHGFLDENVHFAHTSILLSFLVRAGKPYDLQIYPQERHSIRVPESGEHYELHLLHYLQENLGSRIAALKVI

Liver microsomes [1] = assay: Metabolic stability in human liver microsomes at 10 uM after 39 mins; type: ADME, Microsome; details: 0.5 h, in the assay text read “30 mins” for “39 mins”
Outline: (§1)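 Compound incubated for 30 min with hepatic microsomes (human or rat) plus NADPH. Metabolic stability is expressed as clearance in ml/min/mg protein.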

Cytochrome P450 3A4 = Cytochrome P450 3A4 (Homo sapiens, UniProt P08684); assay: Inhibition of CYP3A4 in human liver microsomes after 10 mins; type: ADME, Microsome
Cytochrome P450 3A4, sequence (P08684 whole entry, canonical isoform): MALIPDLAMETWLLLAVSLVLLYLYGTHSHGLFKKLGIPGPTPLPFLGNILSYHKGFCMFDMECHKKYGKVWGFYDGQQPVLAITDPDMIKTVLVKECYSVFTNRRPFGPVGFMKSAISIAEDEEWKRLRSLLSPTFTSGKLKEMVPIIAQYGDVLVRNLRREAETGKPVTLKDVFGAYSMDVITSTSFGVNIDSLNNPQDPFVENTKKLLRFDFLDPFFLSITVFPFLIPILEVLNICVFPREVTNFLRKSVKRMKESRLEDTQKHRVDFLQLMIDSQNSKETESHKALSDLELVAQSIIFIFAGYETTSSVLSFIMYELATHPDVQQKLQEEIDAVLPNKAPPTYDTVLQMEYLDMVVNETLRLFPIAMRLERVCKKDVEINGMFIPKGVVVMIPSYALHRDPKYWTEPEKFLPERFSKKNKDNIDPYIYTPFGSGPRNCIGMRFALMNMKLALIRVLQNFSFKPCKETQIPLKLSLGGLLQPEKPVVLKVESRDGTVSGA
Outline: (§2)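 Human liver microsomes incubated with test compound and NADPH for 10 min; CYP isoform inhibition reported as IC50.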

Liver microsomes [2] = assay: Metabolic stability in rat liver microsomes at 10 uM after 39 mins; type: ADME, Microsome; details: 0.5 h, in the assay text read “30 mins” for “39 mins”; outline: as §1
Cytochrome P450 2D6 = Cytochrome P450 2D6 (Homo sapiens, UniProt P10635); assay: Inhibition of CYP2D6 in human liver microsomes after 10 mins; type: ADME, Microsome; outline: as §2
Cytochrome P450 2D6, sequence (P10635 whole entry): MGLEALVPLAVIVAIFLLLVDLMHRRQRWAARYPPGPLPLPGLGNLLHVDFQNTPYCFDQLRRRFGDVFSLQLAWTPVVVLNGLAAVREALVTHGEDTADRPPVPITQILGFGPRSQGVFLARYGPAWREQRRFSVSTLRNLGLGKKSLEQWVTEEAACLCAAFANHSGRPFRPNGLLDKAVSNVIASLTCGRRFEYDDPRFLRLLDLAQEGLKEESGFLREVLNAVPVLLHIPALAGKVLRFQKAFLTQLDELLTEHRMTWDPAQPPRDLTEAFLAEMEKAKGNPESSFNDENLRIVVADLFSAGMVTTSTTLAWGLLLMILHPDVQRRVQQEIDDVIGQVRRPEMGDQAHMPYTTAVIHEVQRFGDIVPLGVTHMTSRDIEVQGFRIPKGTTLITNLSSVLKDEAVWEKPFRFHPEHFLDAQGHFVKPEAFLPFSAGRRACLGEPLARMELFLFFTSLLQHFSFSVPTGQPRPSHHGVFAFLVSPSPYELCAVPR

Cytochrome P450 1A2 = target: T1, Cytochrome P450 1A2 (Homo sapiens, UniProt P05177); assay: Inhibition of CYP1A2 in human liver microsomes after 10 mins; type: ADME, Microsome; outline: as §2
T1 sequence (P05177 whole entry): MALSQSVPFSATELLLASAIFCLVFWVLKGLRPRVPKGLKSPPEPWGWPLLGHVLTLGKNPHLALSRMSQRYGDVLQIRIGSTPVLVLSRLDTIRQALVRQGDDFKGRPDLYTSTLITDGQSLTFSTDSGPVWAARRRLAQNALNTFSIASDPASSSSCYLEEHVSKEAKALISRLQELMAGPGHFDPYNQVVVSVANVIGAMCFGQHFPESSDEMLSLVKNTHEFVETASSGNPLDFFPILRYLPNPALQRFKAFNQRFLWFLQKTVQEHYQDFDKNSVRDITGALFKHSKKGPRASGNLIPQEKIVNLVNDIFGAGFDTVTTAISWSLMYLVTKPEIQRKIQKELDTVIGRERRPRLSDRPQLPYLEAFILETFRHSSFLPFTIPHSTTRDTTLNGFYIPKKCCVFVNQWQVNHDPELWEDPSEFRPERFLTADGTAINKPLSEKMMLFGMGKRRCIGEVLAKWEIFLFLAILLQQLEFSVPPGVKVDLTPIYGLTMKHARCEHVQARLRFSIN

[3] = Lipophilicity, log P of the compound; type: physicochemical; details: octanol/water
[4] = Clearance in rat at 1 mg/kg, iv; type: ADME, organism-based; design: dose 1 mg/kg, route intravenous; details: in vivo
[5] = Oral bioavailability in rat at 10 mg/kg; type: ADME, organism-based; details: in vivo
[6] = Tmax in rat at 1 mg/kg, iv and 10 mg/kg, po; type: ADME, organism-based; details: in vivo
[7] = Volume of distribution at steady state in rat at 1 mg/kg, iv; type: ADME, organism-based; design: dose 1 mg/kg, route intravenous; details: in vivo, read-out: Vdss
[8] = Half life in rat at 10 mg/kg, po; type: ADME, organism-based; design: dose 10 mg/kg, route oral; details: in vivo
[9] = Protein binding in human serum; type: ADME, cell-free; details: read-out: PB (converted)
Rattus norvegicus [10] = species on record: Rattus norvegicus; details: Zucker-Fatty, 1 mg/kg
Rattus norvegicus [11] = species on record: Rattus norvegicus; details: Zucker-Fatty, 1 mg/kg; remark: listed apart in the source

Dipeptidyl peptidase 9, sequence (Q86TI2 whole entry): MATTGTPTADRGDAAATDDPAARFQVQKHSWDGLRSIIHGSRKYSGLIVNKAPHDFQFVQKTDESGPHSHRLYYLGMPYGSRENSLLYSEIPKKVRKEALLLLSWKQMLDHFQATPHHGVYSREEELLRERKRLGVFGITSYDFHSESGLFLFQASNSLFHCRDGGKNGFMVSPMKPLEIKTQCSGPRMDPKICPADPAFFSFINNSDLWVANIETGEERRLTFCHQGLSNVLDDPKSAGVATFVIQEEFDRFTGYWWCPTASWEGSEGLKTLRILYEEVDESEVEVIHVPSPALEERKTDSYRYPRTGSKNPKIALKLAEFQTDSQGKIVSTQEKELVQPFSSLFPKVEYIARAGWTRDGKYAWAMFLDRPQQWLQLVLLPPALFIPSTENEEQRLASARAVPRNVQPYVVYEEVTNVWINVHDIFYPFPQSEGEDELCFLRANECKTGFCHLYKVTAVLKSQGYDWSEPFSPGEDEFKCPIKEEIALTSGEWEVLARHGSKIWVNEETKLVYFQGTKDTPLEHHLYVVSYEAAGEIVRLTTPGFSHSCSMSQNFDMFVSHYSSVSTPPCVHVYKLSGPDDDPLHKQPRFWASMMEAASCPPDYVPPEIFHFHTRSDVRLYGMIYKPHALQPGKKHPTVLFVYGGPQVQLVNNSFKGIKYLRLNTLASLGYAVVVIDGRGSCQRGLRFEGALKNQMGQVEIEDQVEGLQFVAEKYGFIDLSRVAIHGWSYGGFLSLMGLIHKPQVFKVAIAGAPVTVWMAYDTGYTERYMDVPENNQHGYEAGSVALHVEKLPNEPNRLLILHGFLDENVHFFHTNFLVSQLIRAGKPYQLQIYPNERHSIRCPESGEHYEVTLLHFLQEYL

Row | SMILES | IC50 (Dipeptidyl peptidase 9) | IC50 (Dipeptidyl peptidase 8) | Microsomal clearance (Liver microsomes [1]) | IC50 (Cytochrome P450 3A4) | Microsomal clearance (Liver microsomes [2]) | IC50 (Cytochrome P450 2D6) | IC50 (Cytochrome P450 1A2) | further results
1 | Cn1c(=O)c2c(cc(N3CCC[C@@](C)(N)C3)n2Cc2ccccc2C#N)n(C)c1=O | > 10 µM | > 10 µM |  |  |  |  |  | logP [3]: 0.28
2 | Cn1cnc2cc(N3CCC[C@@](C)(N)C3)n(Cc3cc(F)ccc3Cl)c2c1=O | > 10 µM | > 10 µM |  |  |  |  |  | 
3 | Cn1cnc2cc(N3CCC[C@@](C)(N)C3)n(Cc3ccccc3C#N)c2c1=O | > 10 µM | > 10 µM |  |  |  |  |  | 
4 | CCn1c(=O)n(C)c(=O)c2c1cc(N1CCC[C@@](C)(N)C1)n2Cc1cc(F)ccc1C#N.Cl | > 10 µM | > 10 µM | 21 µL/min/mg | 9.4 µM | < 10 µL/min/mg | 0.4 µM | 26.8 µM | 
5 | Cc1ccc(F)cc1Cn1c(N2CCC[C@@](C)(N)C2)cc2ncn(C)c(=O)c21.Cl | > 10 µM | > 10 µM | 48 µL/min/mg | 11.9 µM | 264 µL/min/mg | 14.3 µM | > 40 µM | 
6 | Cc1ccc(F)cc1Cn1c(N2CCC[C@@](C)(N)C2)cc2c1c(=O)n(C)c(=O)n2C.Cl | > 10 µM | > 10 µM | 56 µL/min/mg | 20.2 µM | 13 µL/min/mg | > 40 µM | > 40 µM | clearance [4]: 51.5 mL/min/kg; bioavailability [5]: 69.3%; Tmax [6]: 3 h; Vd [7]: 14.4 L/kg; half-life [8]: 4.69 h; fraction unbound [9]: 0.049; inhibition (Rattus norvegicus [10]): Active; inhibition (Rattus norvegicus [11]): Active

Now from value to compound, other results behind:

Row | IC50 (Dipeptidyl peptidase 9) | IC50 (Dipeptidyl peptidase 8) | Microsomal clearance (Liver microsomes [1]) | IC50 (Cytochrome P450 3A4) | Microsomal clearance (Liver microsomes [2]) | IC50 (Cytochrome P450 2D6) | IC50 (Cytochrome P450 1A2) | SMILES | further results
7 | > 10 µM | > 10 µM |  |  |  |  |  | CCOCCCn1c(=O)n(C)c(=O)c2c1cc(N1CCC[C@@](C)(N)C1)n2Cc1cc(F)ccc1Cl | 
8 | > 10 µM | > 10 µM | 16 µL/min/mg | 7.7 µM | 17 µL/min/mg | 0.2 µM | > 40 µM | Cl.Cn1c(=O)c2c(cc(N3CCC[C@@](C)(N)C3)n2Cc2cc(F)ccc2Cl)n(CCCO)c1=O | 
9 | > 10 µM | > 10 µM | 82 µL/min/mg | 10.2 µM | 46 µL/min/mg | 3.4 µM | > 40 µM | Cl.Cn1c(=O)c2c(cc(N3CCC[C@@](C)(N)C3)n2Cc2cc(F)ccc2Cl)n(C)c1=O | 
10 | > 10 µM | > 10 µM |  |  |  |  |  | Cn1cnc2cc(N3CCC[C@@](C)(N)C3)n(Cc3cc(F)ccc3C#N)c2c1=O | 
11 | > 10 µM | > 10 µM | 19 µL/min/mg | 13.4 µM | < 10 µL/min/mg | < 0.165 µM | 26.3 µM | CN(C)C(=O)Cn1c(=O)n(C)c(=O)c2c1cc(N1CCC[C@@](C)(N)C1)n2Cc1cc(F)ccc1Cl.Cl | 
